Measured values from different studies.
Lines come from different studies, so protocols differ.
CHRM1: Muscarinic acetylcholine receptor M1 (CHRM1, Homo sapiens, UniProt P11229)
CSNK1A1L: Casein kinase I isoform alpha-like (CSNK1A1L, Homo sapiens, UniProt Q8N752)
CDK3: Cyclin-dependent kinase 3 (CDK3, Homo sapiens, UniProt Q00526)

SMILES | target | test | test system | conditions | quantity | value
NC/C(=C\F)COc1cccc(Cn2c(=S)[nH]c(=O)c3[nH]cnc32)c1 | CHRM1 | ligand displacement, radioligand |  | 10 µM | inhibition | < 50%
C1=C/COCc2cc(ccc2OCCN2CCCC2)Nc2nccc(n2)-c2cccc(c2)COC/1 | CSNK1A1L | binding |  | 0.1 µM | remaining binding | 99%
Cc1cc(F)cc2c(CCC(=O)N[C@@H]3C(=O)NC[C@H]3O)c(-c3ccc(F)cc3)[nH]c12 | CHRM1 | cell-free assay |  | 10 µM | inhibition | 14%
Cc1cc(O)c(-c2ccc([C@@H](C)CN(C)C)cc2)c2c1[nH]c(=O)c1sccc12 | Serine/threonine-protein kinase Sgk1 (SGK1, Homo sapiens, UniProt O00141) | enzyme activity, inhibitor |  | 0.1 µM | inhibition | -3.37%
Cc1cc(S(=O)(=O)N[C@H]2CC[C@H](CN3CCN(c4ccc(C5CCC(=O)NC5=O)cc4F)CC3)CC2)ccc1Nc1ncc(C(F)(F)F)c(N2CCC[C@](C)(O)C2)n1 (some centres unmarked) | CDK3 | binding, competition with immobilised ligand |  | 1 µM | remaining binding | 63%
CCCCC(=O)Nc1ccc(-c2ccc3ncn(CCC)c(=O)c3c2)cn1 | CSNK1A1L | binding, competition with immobilised ligand |  | 0.5 µM | remaining binding | 99%
CNC(=O)COc1cc2cc(Nc3nc(N4CCC(C(=O)N(C)C)CC4)ncc3Cl)cc(OC)c2n(C)c1=O | B-cell lymphoma 6 protein (BCL6, Homo sapiens, UniProt P41182) | target engagement in cells, BRET | HEK-293T | 1 µM | inhibition | > 90%
C#Cc1cc(-c2cc(Nc3nc(N[C@@H](C)c4ccc(F)cn4)ncc3Cl)n[nH]2)ccc1C=O | Tyrosine-protein kinase JAK1 (JAK1, Homo sapiens, UniProt P23458) | enzyme activity, inhibitor |  | 0.2 µM | inhibition | 89.1%
CCN1/C(=C/C(C)=O)Sc2ccc(F)cc21 | Prostaglandin E2 receptor EP2 subtype (PTGER2, Homo sapiens, UniProt P43116) | ligand displacement, radioligand |  | 10 µM | inhibition | 4.3%
CNS(=O)(=O)c1ccc(Nc2ncc(C(F)(F)F)c(N3CCC[C@](C)(O)C3)n2)c(C)c1 | CDK3 | binding, competition with immobilised ligand |  | 1 µM | remaining binding | 49%
COc1ccc2oc(-c3ccc4nc(N)oc4c3)c/c(=N\c3ccccc3NC(=O)CCN)c2c1 | Tyrosine-protein kinase ABL1 (Abl1, Mus musculus, UniProt P00520) | binding |  | 1 µM | remaining binding | 91%
